Data published in ChEMBL document CHEMBL1134314, “Characterization of the 1H-cyclopentapyrimidine-2,4(1H,3H)-dione derivative (S)-CPW399 as a novel, potent, and subtype-selective AMPA receptor full agonist with partial desensitization properties” (J Med Chem, 2001).
Activity calls are given as the source filed them. The calls are words filed in the database; no cut-off is given here.

Columns and labels:
[1] = biological target: Glutamate receptor ionotropic, kainate; experiment: Binding affinity towards Ionotropic glutamate receptor kainate in rat brain; assay type: tissue-based
How it was run: (§1)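 Radioligand competition binding on native ionotropic glutamate receptors in rat brain membranes. Inactivity was defined at 10^-4 M. Values are means ± SEM of three to four competition experiments, each run in triplicate.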

[2] = biological target: Glutamate NMDA receptor (Rattus norvegicus) (UniProt P35439+Q00959+Q00960+Q00961+Q62645+Q8VHN2+Q9R1M7); experiment: Binding affinity towards NMDA receptor; not active; assay type: protein-complex assay; how it was run: as §1
[3] = Hill slope was determined
[4] = biological target: Glutamate receptor ionotropic, AMPA (Rattus norvegicus, UniProt P19490+P19491+P19492+P19493); experiment: Binding affinity towards AMPA receptor in rat brain; assay type: tissue-based

| Ki [1] [µM] | NA [2] | Hill coefficient [3] | Ki [4] [µM] | SMILES |
| --- | --- | --- | --- | --- |
| 7.94 | inactive | 0.95 nH [middle of 8 runs] |  | N[C@@H](Cn1c2c(c(=O)[nH]c1=O)CCC2)C(=O)O |
| > 10 |  |  | 1.37 | N[C@@H](Cn1c2c(c(=O)[nH]c1=S)CCC2)C(=O)O |
